Measurements reported in ChEMBL document CHEMBL1125298, “Hypocholesterolemic activity of synthetic and natural tocotrienols” (J Med Chem, 1992).
Converted amounts (≈) assume the structure as drawn. “And” between values parts separate entries of the source, which are not always exact repeats. Identical values can stand only once.

Experiments:
[1] = test system: HepG2; experiment: Compound evaluated for percent inhibition of cholesterol synthesis from HMG-CoA Reductase in HepG2 cell; format: functional, Homo sapiens
[2] = test system: HepG2; experiment: Compound evaluated for percent inhibition of cholesterol synthesis from [14C]acetate in HepG2 cell; format: functional, Homo sapiens; design: concentration or dose not given beside the values
[3] = species on record: Rattus norvegicus; experiment: Inhibitory concentration required to inhibit cholesterol biosynthesis in rat hepatocytes; format: functional, Hepatocyte
[4] = species on record: Rattus norvegicus; experiment: Compound was evaluated for percent inhibition of cholesterol biosynthesis in primary rat hepatocytes at a concentration of 2200 ug/mL (pre-incubated for 45 min); format: functional; conditions: Hepatocyte
[5] = species on record: Rattus norvegicus; experiment: Compound was evaluated for percent inhibition of cholesterol biosynthesis in primary rat hepatocytes at a concentration of 275 ug/mL (pre-incubated for 45 min); format: functional; conditions: Hepatocyte
[6] = species on record: Rattus norvegicus; experiment: Compound was evaluated for percent inhibition of cholesterol biosynthesis in primary rat hepatocytes at a concentration of 1100 ug/mL (pre-incubated for 45 min); format: functional; conditions: Hepatocyte
[7] = species on record: Rattus norvegicus; experiment: Compound was evaluated for percent inhibition of cholesterol biosynthesis in primary rat hepatocytes at a concentration of 550 ug/mL (pre-incubated for 45 min); format: functional; conditions: Hepatocyte
[8] = species on record: Rattus norvegicus; experiment: Compound was evaluated for percent inhibition of cholesterol biosynthesis in primary rat hepatocytes at a concentration of 138 ug/mL (pre-incubated for 45 min); format: functional; conditions: Hepatocyte
[9] = test system: HepG2; experiment: Compound is evaluated for the inhibition of cholesterol synthesis in HepG2 cells for an incubation time of 2 (h); format: functional, cell-based; conditions: Homo sapiens
Procedure, shortened: (§1)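 HepG2 cells were grown in RPMI-1640 with 10% FBS. At about 70% confluence they were switched to 7% lipid-depleted serum for 16 h. Compound in DMSO (0.5% v/v final) was added for the stated time. A [2-14C]acetate pulse over the final 60 min measured incorporation into digitonin-precipitable sterols. IC50 came from linear regression of at least four concentrations, each in duplicate.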

[10] = species on record: Gallus gallus; experiment: Compound is evaluated for the effect on lipid metabolism in 6-week-old male chickens at a concentration of 20 ppm in the diet and measured for HDL cholesterol (dose 15 p.p.m.); format: functional
[11] = species on record: Gallus gallus; experiment: Compound is evaluated for the effect on lipid metabolism in 6-week-old male chickens at a concentration of 20 ppm in the diet and measured for total cholesterol (dose 30 p.p.m.); format: functional
[12] = test system: HepG2; experiment: Compound is evaluated for the inhibition of cholesterol synthesis in HepG2 cells for an incubation time of 6 (h); format: functional, cell-based; conditions: Homo sapiens; procedure, shortened: as §1
[13] = species on record: Gallus gallus; experiment: Compound is evaluated for the effect on lipid metabolism in 6-week-old male chickens at a concentration of 20 ppm in the diet and measured for LDL cholesterol dose 45 p.p.m.); format: functional
Procedure, shortened: (§2)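 Male chicks were raised 2 weeks on a corn-soybean control diet, then fed 4 weeks on control diet or the same diet with compound added. All birds were fasted 36 h and refed 48 h before sacrifice. Serum cholesterol is given as mg/100 mL.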

[14] = species on record: Gallus gallus; experiment: Compound is evaluated for the effect on lipid metabolism in 6-week-old male chickens at a concentration of 20 ppm in the diet and measured for HDL cholesterol (dose 30 p.p.m.); format: functional
[15] = species on record: Gallus gallus; experiment: picomoles of mevalonic acid synthesized per minute per mg of microsomal […] 45 p.p.m.); format: functional, organism-based
[16] = species on record: Gallus gallus; experiment: picomoles of mevalonic acid synthesized per minute per mg of microsomal protein(dose 30 p.p.m.); format: functional, organism-based
[17] = species on record: Gallus gallus; experiment: Compound is evaluated for the effect on lipid metabolism in 6-week-old male chickens at a concentration of 20 ppm in the diet and measured for total cholesterol (dose 45 p.p.m.); format: functional
[18] = test system: HepG2; experiment: Compound evaluated for Percent inhibition of cholesterol synthesis from HMG-CoA Reductase in HepG2 cell; format: functional, Homo sapiens
[19] = species on record: Gallus gallus; experiment: Compound is evaluated for the effect on lipid metabolism in 6-week-old male chickens at a concentration of 20 ppm in the diet and measured for LDL cholesterol (dose 15 p.p.m.); format: functional; procedure, shortened: as §2
[20] = test system: HepG2; experiment: Compound evaluated for Percent inhibition of cholesterol synthesis from [14C]acetate in HepG2 cell; format: functional, Homo sapiens
[21] = species on record: Gallus gallus; experiment: Compound is evaluated for the effect on lipid metabolism in 6-week-old male chickens at a concentration of 20 ppm in the diet and measured for HDL cholesterol dose 45 p.p.m.); format: functional
[22] = species on record: Gallus gallus; experiment: Compound is evaluated for the effect on lipid metabolism in 6-week-old male chickens at a concentration of 20 ppm in the diet and measured for total cholesterol (dose 15 p.p.m.); format: functional
[23] = test system: HepG2; experiment: Compound is evaluated for the inhibition of cholesterol synthesis in HepG2 cells for an incubation time of 4 (h); format: functional, cell-based; conditions: Homo sapiens; procedure, shortened: as §1
[24] = species on record: Gallus gallus; experiment: Compound is evaluated for the effect on lipid metabolism in 6-week-old male chickens at a concentration of 20 ppm in the diet and measured for LDL cholesterol (dose 30 p.p.m.); format: functional; procedure, shortened: as §2
[25] = species on record: Gallus gallus; experiment: picomoles of mevalonic acid synthesized per minute per mg of microsomal protein (dose 15 p.p.m.); format: functional, organism-based
[26] = species on record: Gallus gallus; experiment: picomoles of mevalonic acid synthesized per minute per mg of microsomal protein(dose 45 p.p.m.); format: functional, organism-based
[27] = species on record: Rattus norvegicus; experiment: Compound is evaluated for the inhibition of cholesterol biosynthesis in isolated rat hepatocytes at the concentration 500 ug/mL; format: functional, Hepatocyte
[28] = species on record: Rattus norvegicus; experiment: Percent inhibition at 250 ug/mL of binary mixtures of compound and alpha-tocotrienol on cholesterol synthesis in rat hepatocytes; format: functional, Hepatocyte
[29] = species on record: Rattus norvegicus; experiment: Compound is evaluated for the inhibition of cholesterol biosynthesis in isolated rat hepatocytes at the concentration 250 (ug/mL); format: functional, Hepatocyte
[30] = species on record: Gallus gallus; experiment: Compound is evaluated for the effect on lipid metabolism in 6-week-old male chickens at a concentration of 20 ppm in the diet and measured for LDL cholesterol; format: functional; procedure, shortened: as §2
[31] = species on record: Gallus gallus; experiment: Compound is evaluated for the effect on lipid metabolism in 6-week-old male chickens at a concentration of 20 ppm in the diet and measured for HDL cholesterol (dose 45 p.p.m.); format: functional
[32] = species on record: Rattus norvegicus; experiment: Compound is evaluated for the inhibition of cholesterol biosynthesis in isolated rat hepatocytes at the concentration 125 (ug/mL); format: functional, Hepatocyte
[33] = species on record: Gallus gallus; experiment: picomoles of mevalonic acid synthesized per minute per mg of microsomal protein; format: functional, organism-based
[34] = species on record: Rattus norvegicus; experiment: Inhibitory concentration required to inhibit cholesterol synthesis in isolated rat Hepatocytes; format: functional, Hepatocyte
[35] = species on record: Gallus gallus; experiment: Compound is evaluated for the effect on lipid metabolism in 6-week-old male chickens at a concentration of 20 ppm in the diet and measured for HDL cholesterol; format: functional
[36] = species on record: Gallus gallus; experiment: Compound is evaluated for the effect on lipid metabolism in 6-week-old male chickens at a concentration of 20 ppm in the diet and measured for LDL cholesterol (dose 45 p.p.m.); format: functional; procedure, shortened: as §2
[37] = species on record: Gallus gallus; experiment: Compound is evaluated for the effect on lipid metabolism in 6-week-old male chickens at a concentration of 20 ppm in the diet and measured for total cholesterol; format: functional

Compound: Cc1c(O)cc2c(c1C)OC(C)(CCCC(C)CCCC(C)CCCC(C)C)CC2 (stereo unspecified)
- Inhibition [1]: 0%
- Inhibition [2]: 3%

Compound: CC(C)=CCC/C(C)=C/CC/C(C)=C/CC[C@]1(C)CCc2cc(O)ccc2O1 (mixture of isomers)
- Inhibition [3]: 31%
- inhibition at 2200 µg/mL [4]: 70%
- inhibition at 275 µg/mL [5]: 38%
- inhibition at 1100 µg/mL [6]: 60%
- inhibition at 550 µg/mL [7]: 45%
- IC50 [8]: 600 µg/mL

Compound: CC(C)=CCC/C(C)=C/CC/C(C)=C/CCC1(C)CCc2cc(O)c(C)c(C)c2O1 (racemic)
- IC50 [9]: 5900 nM
- HDL cholesterol [10]: 97 mg 100ml-1
- Total cholesterol [11]: 138 mg 100ml-1
- IC50 [12]: 3000 nM
- LDL cholesterol [13]: 32 mg 100ml-1
- HDL cholesterol [14]: 97 mg 100ml-1
- HMGR activity [15]: 551
- HMGR activity [16]: 561
- Total cholesterol [17]: 132 mg 100ml-1
- Inhibition [18]: 62%
- LDL cholesterol [19]: 44 mg 100ml-1
- Inhibition [20]: 71%
- HDL cholesterol [21]: 96 mg 100ml-1
- Total cholesterol [22]: 143 mg 100ml-1
- IC50 [23]: 2800 nM
- LDL cholesterol [24]: 39 mg 100ml-1
- HMGR activity [25]: 603

Compound: CC(C)=CCC/C(C)=C/CC/C(C)=C/CC[C@]1(C)CCc2cc(O)c(C)c(C)c2O1 [GAMMA-TOCOTRIENOL]
- HMGR activity [26]: 546
- Inhibition [27]: 61%
- inhibition at 500 µg/mL ([27]; Rattus norvegicus, Hepatocyte): 60%
- Inhibition [28]: 64%
- HDL cholesterol [10]: 97 mg 100ml-1
- Total cholesterol [11]: 132 mg 100ml-1
- Inhibition [29]: 48% and 34%
- LDL cholesterol [30]: 41 mg 100ml-1
- HDL cholesterol [31]: 94 mg 100ml-1
- HDL cholesterol [14]: 95 mg 100ml-1
- HMGR activity [16]: 561
- Total cholesterol [17]: 125 mg 100ml-1
- Inhibition [18]: 64%
- Inhibition [32]: 28%
- HMGR activity [33]: 494
- IC50 ([34]; Rattus norvegicus, Hepatocyte, read-out: IC50): 270 µg/mL (≈ 658 µM)
- IC50 ([34]; hepatocyte): 360 µg/mL (≈ 877 µM)
- LDL cholesterol [19]: 42 mg 100ml-1
- HDL cholesterol [35]: 102 mg 100ml-1
- Inhibition [20]: 78%
- LDL cholesterol [36]: 29 mg 100ml-1
- Total cholesterol [22]: 141 mg 100ml-1
- LDL cholesterol [24]: 35 mg 100ml-1
- HMGR activity [25]: 606
- Total cholesterol [37]: 151 mg 100ml-1

Compound: COCCOCOc1cc2c(c(C)c1C)OC(C)(CC/C=C/CCC=C(C)C)CC2 (stereo unspecified)
- Inhibition [2]: 19%
